Source: PubChem BioAssay
ERp5 inh: inhibitors of human ERp5; Q15084; ERp5 insulin aggregation, absorbance 650 nm, 90 min; inhibition, % at 9.99 µM; hit rate 0.05% among 350,000;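 active = mean replicate inhibition above about 25%, with every replicate also reaching it, limit read from the data, passing the limit was not always enough; inconclusive = only one of those two criteria met; inactive = neither criterion met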
Target sequence (Q15084 whole entry, looked up): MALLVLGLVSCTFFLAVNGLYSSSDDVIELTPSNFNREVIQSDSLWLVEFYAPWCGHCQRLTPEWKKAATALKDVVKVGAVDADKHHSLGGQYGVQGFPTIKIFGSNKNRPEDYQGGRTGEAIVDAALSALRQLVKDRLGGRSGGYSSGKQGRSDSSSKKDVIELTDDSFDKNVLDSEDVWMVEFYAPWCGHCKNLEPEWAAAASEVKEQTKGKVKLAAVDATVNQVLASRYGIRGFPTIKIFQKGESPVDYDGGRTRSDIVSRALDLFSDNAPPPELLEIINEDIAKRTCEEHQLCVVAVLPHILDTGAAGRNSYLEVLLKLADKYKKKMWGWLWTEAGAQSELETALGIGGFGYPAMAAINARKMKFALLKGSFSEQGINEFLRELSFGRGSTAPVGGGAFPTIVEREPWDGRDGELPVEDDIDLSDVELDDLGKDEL
FN deposit inh: fibronectin deposition inhibition | AH1F fibroblasts, Alexa488-fibronectin deposition fluorescence, overnight | inhibition, % at 12.6 µM | hit rate 0.086% among 350,000;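 active = mean inhibition across replicates of 30% or more, regardless of how many single replicates reach that level; inconclusive = mean under 30% yet at least half of replicates reach 30%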
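Assay system: AH1F fibroblasts assembling fluorescent fibronectin matrix; Amount: 10000 AH1F cells per well; Buffer or medium: DMEM, 2% serum; Probe or stimulus: Alexa488-fibronectin, 24 nM final in well; Doses: single compound dose, delivered by pin transfer; Incubation: 1 h adhesion, overnight exposure; Measured by: fluorescence 485/525 nm; Read-out: fibronectin deposition inhibition.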
rRNA inh HTS: inhibitors of bacterial rRNA selective over humanized ribosomes. E. coli WT GFP vs humanized-ribosome RFP mutants, fluorescence, 24 h; stronger effect = lower value; DMSO median 0, no signal -100. hit rate 1.6% among 350,000. AID 720706. GFP signal change (wild-type ribosome), % (test concentration not listed);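 active = significant combined selectivity score with lowered wild-type GFP, culture density cut under 30%, mutant RFP and density less affected; inactive = any of these conditions unmet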
PDI turbidity: PDI (human) enzyme inhibition. P07237. PDI insulin aggregation turbidity, A650, 90 min. inhibition, % at 10 µM. hit rate 0.052% among 350,000. AID 588391;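 active = mean inhibition across replicates of 30% or more, whatever share of single replicates reach that level; inconclusive = mean inhibition below 30% while every single replicate reaches 30%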
PvdQ acylase: P. aeruginosa PvdQ acylase inhibition. hit rate 0.063% among 340,000. inhibition, % at 10 µM. purified PvdQ acylase, fluorescence plate reader; in the data active = inhibition above about 30%, passing the limit was not always enough; inconclusive = no clear call, values can overlap the other calls
HIV Env fusion: blocks HIV Env-driven cell-cell fusion; HeLa-JRFL Env/CEM21 cell fusion, luciferase; inhibition, % at 12.3 µM; hit rate 1.1% among 360,000;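 active = mean replicate inhibition score of at least 50 and every replicate individually at or above 50; inconclusive = only one of the two criteria met; inactive = mean below 50 and not all replicates reaching 50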
Of the large screens only hits and unclear results are named; the others gave an inactive call; [ ] = another dose, or the depositor's remark. Rows were chosen to be rich in hits. Some 2.2% of all compounds tested hit in one or more screens of this group.

C[C@H](CO)N1C[C@H](C)[C@H](CN(C)Cc2ccc(C(F)(F)F)cc2)OCCCC[C@H](C)Oc2ccc(NC(=O)Nc3ccccc3)cc2C1=O	HIV Env fusion 72.8[16.7 µM] (no result: ERp5 inh, PDI turbidity, PvdQ acylase)
COc1ccc(Oc2ccc(/C=C/C(=O)c3ccc(O)cc3)cc2[N+](=O)[O-])cc1	PDI turbidity 99 (no result: rRNA inh HTS)
C[C@@H]1CCCCO[C@H](CN(C)C(=O)Nc2cccc3ccccc23)[C@@H](C)CN([C@H](C)CO)C(=O)c2cc(NC(=O)Nc3cccc4ccccc34)ccc2O1	none (no result: PDI turbidity, PvdQ acylase)
CCc1cc(/C(Cc2ccccn2)=N\O)c(O)cc1O	rRNA inh HTS -32.7 (no result: HIV Env fusion)
CCN(N=O)[C@@H](Cc1ccccc1)CN(N=O)[C@@H](Cc1ccccc1)CN(C)N=O	none
O=C(C[C@H]1CC[C@H]2[C@@H](COC[C@H](O)CN2C(=O)Nc2ccc(Cl)cc2)O1)N1CCCCC1	none (no result: PDI turbidity, PvdQ acylase, HIV Env fusion)
CN1CCN(C(=O)C[C@H]2CC[C@@H]3[C@H](COC[C@@H](O)CN3S(=O)(=O)c3cccc(Cl)c3)O2)CC1	none (no result: PDI turbidity, PvdQ acylase, HIV Env fusion)
O=C(C(=O)N1CCC(CNS(=O)(=O)c2ccccc2)CC1)c1cc2ccccc2o1	rRNA inh HTS -13 (no result: PDI turbidity, PvdQ acylase)
CC(C)N1C(=O)c2ccccc2NC(=O)C1C(=O)NCc1ccccc1 (configuration not stated)	HIV Env fusion 59 (no result: PDI turbidity, PvdQ acylase)
COc1ccc(S(=O)(=O)N[C@@H]2C=C[C@H](CC(=O)NCCc3ccccc3)O[C@H]2CO)cc1	none (no result: FN deposit inh, PDI turbidity, PvdQ acylase)
O=C1NC(Cc2ccc(O)cc2)c2nc3ccccc3c(=O)n2-c2ncccc21 (configuration not stated)	PDI turbidity 43 (no result: PvdQ acylase)
CNC(=S)NC1CC2CCCC(C1)N2Cc1ccc(C)cc1 (configuration not stated)	none
COc1ccccc1NC(=O)N[C@H]1CC[C@H](CC(=O)N[C@@H](C)c2ccccc2)O[C@H]1CO	none (no result: PDI turbidity, PvdQ acylase)
CNC[C@@H]1Oc2ccc(N(C)C)cc2CC(=O)N(C)C[C@H]1C	none (no result: ERp5 inh, PDI turbidity, PvdQ acylase, HIV Env fusion)
CC(C)C[C@@]12C(=O)N(c3cccc(Cl)c3)C(=O)N1[C@H](c1ccc(Br)cc1)[C@@H]1C(=O)N(C(C)(C)C)C(=O)[C@@H]12	HIV Env fusion 91
O=C(N[C@H]1CC[C@@H](CCn2cc(-c3ccccn3)nn2)O[C@@H]1CO)c1ccccc1	none (no result: FN deposit inh, PDI turbidity, PvdQ acylase)
CC(C)NC(=O)N(C)C[C@H]1OCCCC[C@@H](C)Oc2ccc(N(C)C)cc2C(=O)N([C@H](C)CO)C[C@H]1C	none (no result: PDI turbidity, PvdQ acylase)
O=C(NCc1cccnc1)c1ccc(COc2ccc3c(c2)CCC3)o1	rRNA inh HTS -21 (no result: FN deposit inh, HIV Env fusion)
COc1ccccc1NC(=O)CSc1ccc(-c2cccs2)nn1	rRNA inh HTS -27
CO[C@H]1CN(C)C(=O)c2ccc(NC(=O)Nc3ccc(C(F)(F)F)cc3)cc2OC[C@@H](C)NC[C@H]1C	none (no result: PDI turbidity, PvdQ acylase)
O=S(=O)(c1ccccc1)N1C[C@@H]2[C@H](c3ccccc31)[C@H](CO)N2Cc1ccccc1	rRNA inh HTS -25 (no result: FN deposit inh, PDI turbidity, PvdQ acylase, HIV Env fusion)
O=C(Cc1cccs1)N(Cc1cccs1)C1(C(=O)NC2CCCCC2)CCCCC1	HIV Env fusion 79 (no result: ERp5 inh, rRNA inh HTS)
Cc1c(CNCCc2ccccc2Cl)c(C(=O)O)c(C)n1-c1ccccc1	HIV Env fusion 57.0
CNC[C@H]1Oc2ccc(NC(=O)NC(C)C)cc2CC(=O)N(C)C[C@H]1C	none (no result: ERp5 inh, PDI turbidity, PvdQ acylase, HIV Env fusion)
c1ccc(-c2c[n+]3c(n2-c2ccccc2)CCC3)cc1	none
O=C(Cc1ccccc1)N1CC2(C1)[C@@H](c1ccccc1)[C@H](CO)N2C(=O)Cc1ccccc1	none (no result: FN deposit inh, PDI turbidity, PvdQ acylase, HIV Env fusion)
CCn1c(Oc2ccccc2)nc2c1c(=O)n(C)c(=O)n2C	none
Cc1n[nH]c(C)c1Sc1ccccc1[N+](=O)[O-]	rRNA inh HTS -34
CN(C)NC1=CC(=[N+]2CCCC2)CC(C)(C)C1	none
COCCNC(=O)C[C@H]1C=C[C@H](NS(=O)(=O)c2ccc(C)cc2)[C@@H](CO)O1	none (no result: PDI turbidity, PvdQ acylase)
CCN(CC)CCN(C(=O)c1c(F)cccc1F)c1nc2cc(C)cc(C)c2s1	rRNA inh HTS -31
Cc1cc(C)nc(SCC(=O)Nc2ccc3c(c2)OCO3)n1	none
COC(=O)C[C@H]1C[C@@H]2c3cc(NC(=O)Cc4ccncc4)ccc3O[C@@H]2[C@@H](CO)O1	ERp5 inh 60 (no result: PDI turbidity, PvdQ acylase)
Cc1noc(C)c1NC(=O)Nc1ccc2c(c1)C(=O)N([C@@H](C)CO)C[C@H](C)[C@H](CN(C)C(=O)C1CCCCC1)OCCCC[C@@H](C)O2	none (no result: FN deposit inh, PDI turbidity, PvdQ acylase)
CC(=O)N(C)C[C@@H]1Oc2ncc(-c3ccc(F)cc3)cc2C(=O)N([C@@H](C)CO)C[C@H]1C	none (no result: PDI turbidity, PvdQ acylase)
O=C(c1ccc2ccccc2n1)N1CCN(S(=O)(=O)c2ccc(Cl)cc2)CC1	HIV Env fusion 56
CC(C)(C)OC(=O)NOCC(=O)N(Cc1ccccc1)CC(O)COc1ccccc1 (configuration not stated)	rRNA inh HTS -18.1
CCCNC(=O)C[C@H]1C[C@H]2c3cc(NC(=O)CN(C)C)ccc3O[C@H]2[C@@H](CO)O1	HIV Env fusion 80[16.7 µM] (no result: ERp5 inh, PDI turbidity, PvdQ acylase)
COc1ccc(NC(=O)CCN(c2ccc(OC)cc2)S(=O)(=O)c2ccc(C)c(C)c2)cc1	rRNA inh HTS -27
